# In ChEMBL document CHEMBL1133612, “Analogues of amonafide and azonafide with novel ring systems” (J Med Chem, 2000):
# pIC50: −log10 of the molar value.
# Columns and labels:
# Format in all cases: functional, cell-based
# WiDr [1] = assay: Tested for inhibitory activity against a sensitive strain of human colon carcinoma WiDr using sulforhodamine B assay (it is MRP positive but non-P-glycoprotein).
# [2] = Tested for inhibitory activity against human tumor cell line A549 (a non small, drug resistant cell line that does not produce P-glycoprotein) of lung carcinoma using sulforhodamine B assay.
# WiDr [3] = assay: Tested for inhibitory activity against a multi drug resistant (MDR) strain of human colon carcinoma WiDr using sulforhodamine B assay (it is MRP positive but non-P-glycoprotein).
# MCF7 [4] = assay: Tested for inhibitory activity against human tumor cell line D40, a strain resistant to doxorubicin of breast carcinoma using sulforhodamine B assay.
# L1210 [5] = assay: Tested for inhibitory activity against murine cell line […], a strain resistant to doxorubicin using MTT assay.; conditions: Mus musculus
# Outline: (§1)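 Murine L1210 leukaemia cells were tested as a drug-sensitive strain and as a multiple drug-resistant strain that is P-glycoprotein positive. Growth inhibition in both strains was read by MTT assay.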
# MCF7 [6] = assay: Tested for inhibitory activity against human tumor cell line MCF7, a strain resistant to mitoxantrone of breast carcinoma using sulforhodamine B assay.
# UACC-375 = assay: Tested for inhibitory activity against human tumor cell line UA375 of melanoma using sulforhodamine B assay.
# L1210 [7] = assay: Tested for inhibitory activity against murine cell line […], a strain sensitive to doxorubicin using MTT assay.; conditions: Mus musculus; outline: as §1
# MCF7 [8] = assay: Tested for inhibitory activity against human tumor cell line MCF7, a strain sensitive to doxorubicin of breast carcinoma using sulforhodamine B assay.
# OVCAR-3 [9] = assay: Tested for inhibitory activity against human tumor cell line OVCAR-3, a resistant ovarian carcinoma using sulforhodamine B assay.
# L1210 [10] = assay: Tested for inhibitory activity against murine cell line […] leukemia, a strain resistant to doxorubicin using MTT assay.; conditions: Mus musculus; outline: as §1
# L1210 [11] = assay: Tested for inhibitory activity against murine cell line […] leukemia, a strain sensitive to doxorubicin using MTT assay.; conditions: Mus musculus; outline: as §1
# OVCAR-3 [12] = assay: Tested for inhibitory activity against human tumor cell line OVCAR-3 a resistant ovarian carcinoma using sulforhodamine B assay.
Structure (SMILES),pIC50 (WiDr [1]),pIC50 [2],pIC50 (WiDr [3]),pIC50 (MCF7 [4]),pIC50 (L1210 [5]),pIC50 (MCF7 [6]),pIC50 (UACC-375),pIC50 (L1210 [7]),pIC50 (MCF7 [8]),pIC50 (OVCAR-3 [9]),pIC50 (L1210 [10]),pIC50 (L1210 [11]),pIC50 (OVCAR-3 [12])
CN(C)CCN1C(=O)c2cccc3c2c(cc2c(N)cccc23)C1=O,6.55,6.55,6.28,6.23,7.27,6.26,5.97,7.27,6.26,6.27,,,
COc1cccc2c1cc1c3c(cccc32)C(=O)N(CCN(C)C)C1=O,6.05,6.06,5.89,6.09,5.81,6.05,6.28,6.28,6.07,7.70,,,
CN(C)CCN1C(=O)c2cccc3c2c(cc2ccccc23)C1=O,6.62,6.66,6.38,6.30,6.78,6.55,6.25,6.71,6.66,6.25,,,
CN(C)CCN1C(=O)c2cc(NC(=O)C(C)(C)C)cc3cc4c(c(c23)C1=O)CCCC4,5.92,6.07,5.82,5.89,5.82,6.00,5.37,6.01,5.77,5.37,,,
CN(C)CCN1C(=O)c2cccc3c2c(cc2cccc(O)c23)C1=O,6.59,6.80,5.64,6.17,6.27,6.41,6.39,6.27,6.20,6.17,,,
CN(C)CCN1C(=O)c2cccc3c2c(cc2c(O)cccc23)C1=O,6.49,6.38,6.30,6.25,5.87,6.47,6.27,6.09,6.20,6.09,,,
CN(C)CCN1C(=O)c2cc3cccnc3c3ccc(N)c(c23)C1=O,6.80,6.77,6.68,6.51,6.73,6.51,6.93,6.63,6.57,6.33,,,
CN(C)CCN1C(=O)c2cccc3cc4c(c(c23)C1=O)CCCC4,6.89,7.74,6.66,6.64,8.10,6.82,6.65,7.96,7.00,7.15,,,
CN(C)CCN1C(=O)c2cccc3c2c(cc2cccc(Cl)c23)C1=O,6.66,7.35,6.42,6.54,6.64,6.82,6.75,6.59,6.80,6.41,,,
CN(C)CCN1C(=O)c2cccc3c2c(cc2ncccc23)C1=O,6.96,7.49,6.59,6.49,,6.64,6.21,,6.77,,6.44,6.31,6.01
CC(=O)Nc1ccc2cc3c(c4c2c1C(=O)N(CCN(C)C)C4=O)CCCC3,7.51,7.49,6.62,6.89,7.44,7.40,6.88,7.22,7.40,7.32,,,
CN(C)CCN1C(=O)c2cccc3c2c(cc2cccc(N)c23)C1=O,6.62,7.43,6.34,6.54,7.30,6.82,6.61,7.27,6.89,7.17,,,
CN(C)CCN1C(=O)c2cccc3c2c(cc2c([N+](=O)[O-])cccc23)C1=O,6.87,6.81,6.76,6.77,7.30,6.74,6.76,7.30,6.82,7.30,,,
CN(C)CCN1C(=O)c2cccc3c2c(cc2c(Cl)cccc23)C1=O,7.70,7.66,6.96,7.10,6.29,7.72,6.29,6.11,7.22,6.29,,,
CN(C)CCN1C(=O)c2c(NC(=O)C(C)(C)C)ccc3cc4c(c(c23)C1=O)CCCC4,6.12,6.12,6.10,5.70,5.76,5.89,5.06,5.66,6.02,6.18,,,
CN(C)CCN1C(=O)c2cccc3c2c(cc2cccnc23)C1=O,6.71,6.66,6.43,6.40,7.59,6.49,6.51,7.37,6.68,6.06,,,
CN(C)CCN1C(=O)c2cc(N)cc3cc4c(c(c23)C1=O)CCCC4,6.64,6.77,5.80,6.05,7.59,6.49,6.21,7.14,6.62,6.31,,,
CN(C)CCN1C(=O)c2c(N)ccc3cc4c(c(c23)C1=O)CCCC4,7.10,7.89,6.35,6.96,8.70,6.89,6.73,7.96,6.92,7.10,,,
CN(C)CCN1C(=O)c2cccc3c2c(cc2cccc([N+](=O)[O-])c23)C1=O,6.10,6.02,5.62,6.21,6.30,6.36,6.12,6.12,6.44,6.20,,,
CC(=O)Nc1ccc2c3c(cc4cccnc42)C(=O)N(CCN(C)C)C(=O)c13,6.89,6.82,6.71,6.54,6.90,6.57,6.67,6.37,6.57,6.37,,,
CN(C)CCN1C(=O)c2cccc3cc(N)cc(c23)C1=O [AMONAFIDE],,5.96,,,,,,,,,,,
CN(C)CCN1C(=O)c2cccc3cc4ccccc4c(c23)C1=O [AZONAFIDE],,8.00,,,,,,,,,,,
COc1cccc2c1C(=O)c1c(O)c3c(c(O)c1C2=O)C[C@@](O)(C(=O)CO)C[C@@H]3O[C@H]1C[C@H](N)[C@H](O)[C@H](C)O1 [DOXORUBICIN],,7.66,,,,,,,,,,,
O=C1c2c(O)ccc(O)c2C(=O)c2c(NCCNCCO)ccc(NCCNCCO)c21 [MITOXANTRONE],8.10,8.52,,,,,,8.00,8.05,8.22,,,
